ChEMBL document CHEMBL3351385, “Synthesis and preliminary mechanistic evaluation of 5-(p-tolyl)-1-(quinolin-2-yl)pyrazole-3-carboxylic acid amides with potent antiproliferative activity on human cancer cell lines” (Eur J Med Chem, 2014)

Legend:
[1] = biological target: Eukaryotic elongation factor 2 kinase (Homo sapiens) (UniProt O00418); assay: Inhibition of EF2K (unknown origin) assessed as remaining enzyme activity at 10 uM by radioactive [33P]-ATP filter binding assay
Procedure, shortened: (§1)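 A single 10 µM concentration was tested across a 140-kinase panel. Activity was measured by a radioactive 33P-ATP filter-binding assay run at the International Center for Kinase Profiling, University of Dundee.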

[2] = biological target: Mitogen-activated protein kinase 11 (Homo sapiens) (UniProt Q15759); assay: Inhibition of p38beta (unknown origin) assessed as remaining enzyme activity at 10 uM by radioactive [33P]-ATP filter binding assay
[3] = biological target: Mitogen-activated protein kinase 8 (Homo sapiens) (UniProt P45983); assay: Inhibition of JNK1 (unknown origin) assessed as remaining enzyme activity at 10 uM by radioactive [33P]-ATP filter binding assay
[4] = biological target: Serine/threonine-protein kinase Chk1 (Homo sapiens) (UniProt O14757); assay: Inhibition of CHK1 (unknown origin) assessed as remaining enzyme activity at 10 uM by radioactive [33P]-ATP filter binding assay; procedure, shortened: as §1
[5] = biological target: Serine/threonine-protein kinase SIK3 (Homo sapiens) (UniProt Q9Y2K2); assay: Inhibition of SIK3 (unknown origin) assessed as remaining enzyme activity at 10 uM by radioactive [33P]-ATP filter binding assay
[6] = biological target: Tyrosine-protein kinase SYK (Homo sapiens) (UniProt P43405); assay: Inhibition of SYK (unknown origin) assessed as remaining enzyme activity at 10 uM by radioactive [33P]-ATP filter binding assay
[7] = biological target: Interleukin-1 receptor-associated kinase 4 (Homo sapiens) (UniProt Q9NWZ3); assay: Inhibition of IRAK4 (unknown origin) assessed as remaining enzyme activity at 10 uM by radioactive [33P]-ATP filter binding assay
[8] = biological target: Serine/threonine-protein kinase 26 (Homo sapiens) (UniProt Q9P289); assay: Inhibition of MST4 (unknown origin) assessed as remaining enzyme activity at 10 uM by radioactive [33P]-ATP filter binding assay
[9] = biological target: Insulin receptor-related protein (Homo sapiens) (UniProt P14616); assay: Inhibition of IRR (unknown origin) assessed as remaining enzyme activity at 10 uM by radioactive [33P]-ATP filter binding assay
[10] = biological target: Serine/threonine-protein kinase PAK 4 (Homo sapiens) (UniProt O96013); assay: Inhibition of PAK4 (unknown origin) assessed as remaining enzyme activity at 10 uM by radioactive [33P]-ATP filter binding assay
[11] = biological target: Serine/threonine-protein kinase PAK 2 (Homo sapiens) (UniProt Q13177); assay: Inhibition of PAK2 (unknown origin) assessed as remaining enzyme activity at 10 uM by radioactive [33P]-ATP filter binding assay
[12] = biological target: Dual specificity mitogen-activated protein kinase kinase 2 (Homo sapiens) (UniProt P36507); assay: Inhibition of MKK2 (unknown origin) assessed as remaining enzyme activity at 10 uM by radioactive [33P]-ATP filter binding assay
[13] = biological target: Dual specificity testis-specific protein kinase 1 (Homo sapiens) (UniProt Q15569); assay: Inhibition of TESK1 (unknown origin) assessed as remaining enzyme activity at 10 uM by radioactive [33P]-ATP filter binding assay
[14] = biological target: Serine/threonine-protein kinase 3 (Homo sapiens) (UniProt Q13188); assay: Inhibition of MST2 (unknown origin) assessed as remaining enzyme activity at 10 uM by radioactive [33P]-ATP filter binding assay
[15] = biological target: Testis-specific serine/threonine-protein kinase 1 (Homo sapiens) (UniProt Q9BXA7); assay: Inhibition of TSSK1 (unknown origin) assessed as remaining enzyme activity at 10 uM by radioactive [33P]-ATP filter binding assay
[16] = biological target: MAP kinase-activated protein kinase 5 (Homo sapiens) (UniProt Q8IW41); assay: Inhibition of PRAK (unknown origin) assessed as remaining enzyme activity at 10 uM by radioactive [33P]-ATP filter binding assay
[17] = biological target: Dual specificity protein kinase CLK2 (Homo sapiens) (UniProt P49760); assay: Inhibition of CLK2 (unknown origin) assessed as remaining enzyme activity at 10 uM by radioactive [33P]-ATP filter binding assay; procedure, shortened: as §1
[18] = biological target: Serine/threonine-protein kinase TBK1 (Homo sapiens) (UniProt Q9UHD2); assay: Inhibition of TBK1 (unknown origin) assessed as remaining enzyme activity at 10 uM by radioactive [33P]-ATP filter binding assay
[19] = biological target: Eukaryotic translation initiation factor 2-alpha kinase 3 (Homo sapiens) (UniProt Q9NZJ5); assay: Inhibition of EIF2AK3 (unknown origin) assessed as remaining enzyme activity at 10 uM by radioactive [33P]-ATP filter binding assay; procedure, shortened: as §1
[20] = biological target: MAP kinase-interacting serine/threonine-protein kinase 2 (Homo sapiens) (UniProt Q9HBH9); assay: Inhibition of MNK2 (unknown origin) assessed as remaining enzyme activity at 10 uM by radioactive [33P]-ATP filter binding assay
[21] = Induction of cell cycle arrest in human HuH7 cells assessed as accumulation at G0/G1 phase at cytotoxic IC50 level after 48 hrs by propidium iodide staining based FACS method; format: functional, Huh-7
Procedure, shortened: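 Huh7 cells were seeded at 150,000–300,000 per 100-mm dish and left 24 h. […] Cells were stained with a propidium iodide-containing cell cycle reagent, and subG1, G0/G1, S and G2/M fractions were scored by flow cytometry.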

[22] = biological target: Homeodomain-interacting protein kinase 2 (Homo sapiens) (UniProt Q9H2X6); assay: Inhibition of HIPK2 (unknown origin) assessed as remaining enzyme activity at 10 uM by radioactive [33P]-ATP filter binding assay
[23] = Cytotoxicity against human HCT116 cells after 72 hrs by SRB assay; format: functional, cell-based; settings: HCT-116, 72 h
Procedure, shortened: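 Cells kept in DMEM with 10% FCS and penicillin/streptomycin at 37°C, 5% CO2. 2000–3000 cells/well were seeded, and medium was refreshed the next day. DMSO solutions were added over 2.5–40 µM with matched DMSO-only controls for 72 h. Cells were then TCA-fixed, stained with 0.4% SRB in 1% acetic acid, solubilized in 10 mM Tris pH 8 and read at 515 nm. Data were normalized to DMSO wells and expressed as mean ±SD.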

[24] = biological target: Mitogen-activated protein kinase kinase kinase 11 (Homo sapiens) (UniProt Q16584); assay: Inhibition of MLK3 (unknown origin) assessed as remaining enzyme activity at 10 uM by radioactive [33P]-ATP filter binding assay
[25] = biological target: Tyrosine-protein kinase ZAP-70 (Homo sapiens) (UniProt P43403); assay: Inhibition of ZAP70 (unknown origin) assessed as remaining enzyme activity at 10 uM by radioactive [33P]-ATP filter binding assay
[26] = biological target: High affinity nerve growth factor receptor (Homo sapiens) (UniProt P04629); assay: Inhibition of TrkA (unknown origin) assessed as remaining enzyme activity at 10 uM by radioactive [33P]-ATP filter binding assay
[27] = biological target: Mitogen-activated protein kinase 12 (Homo sapiens) (UniProt P53778); assay: Inhibition of p38gamma (unknown origin) assessed as remaining enzyme activity at 10 uM by radioactive [33P]-ATP filter binding assay
Procedure, shortened: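 Single-concentration screen against a 140-kinase panel. Done by the International Center for Kinase Profiling, University of Dundee, with a radioactive 33P-ATP filter-binding read-out.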

Testis-specific serine/threonine-protein kinase 1 (Homo sapiens), sequence (Q9BXA7 whole entry): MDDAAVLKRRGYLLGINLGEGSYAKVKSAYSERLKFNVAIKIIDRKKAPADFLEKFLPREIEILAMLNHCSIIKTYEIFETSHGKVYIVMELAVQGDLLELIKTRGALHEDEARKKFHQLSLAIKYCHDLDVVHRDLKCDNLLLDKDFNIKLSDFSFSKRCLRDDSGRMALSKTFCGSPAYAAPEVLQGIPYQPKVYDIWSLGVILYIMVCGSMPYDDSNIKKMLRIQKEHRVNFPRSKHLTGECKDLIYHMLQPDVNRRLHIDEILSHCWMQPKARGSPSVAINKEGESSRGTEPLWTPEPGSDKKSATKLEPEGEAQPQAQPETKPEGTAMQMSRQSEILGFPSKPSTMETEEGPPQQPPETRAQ
Mitogen-activated protein kinase 11 (Homo sapiens), sequence (Q15759 whole entry): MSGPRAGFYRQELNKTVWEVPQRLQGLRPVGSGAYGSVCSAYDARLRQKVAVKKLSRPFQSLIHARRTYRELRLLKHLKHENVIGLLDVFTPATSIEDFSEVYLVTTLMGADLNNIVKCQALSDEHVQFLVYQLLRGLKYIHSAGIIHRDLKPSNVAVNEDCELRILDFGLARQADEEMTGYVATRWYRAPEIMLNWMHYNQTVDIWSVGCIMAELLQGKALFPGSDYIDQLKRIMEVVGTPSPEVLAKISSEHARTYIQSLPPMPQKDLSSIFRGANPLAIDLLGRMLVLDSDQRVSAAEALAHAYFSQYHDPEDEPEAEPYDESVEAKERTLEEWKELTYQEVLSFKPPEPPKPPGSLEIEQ
Insulin receptor-related protein (Homo sapiens), sequence (P14616 27-742 limits assumed): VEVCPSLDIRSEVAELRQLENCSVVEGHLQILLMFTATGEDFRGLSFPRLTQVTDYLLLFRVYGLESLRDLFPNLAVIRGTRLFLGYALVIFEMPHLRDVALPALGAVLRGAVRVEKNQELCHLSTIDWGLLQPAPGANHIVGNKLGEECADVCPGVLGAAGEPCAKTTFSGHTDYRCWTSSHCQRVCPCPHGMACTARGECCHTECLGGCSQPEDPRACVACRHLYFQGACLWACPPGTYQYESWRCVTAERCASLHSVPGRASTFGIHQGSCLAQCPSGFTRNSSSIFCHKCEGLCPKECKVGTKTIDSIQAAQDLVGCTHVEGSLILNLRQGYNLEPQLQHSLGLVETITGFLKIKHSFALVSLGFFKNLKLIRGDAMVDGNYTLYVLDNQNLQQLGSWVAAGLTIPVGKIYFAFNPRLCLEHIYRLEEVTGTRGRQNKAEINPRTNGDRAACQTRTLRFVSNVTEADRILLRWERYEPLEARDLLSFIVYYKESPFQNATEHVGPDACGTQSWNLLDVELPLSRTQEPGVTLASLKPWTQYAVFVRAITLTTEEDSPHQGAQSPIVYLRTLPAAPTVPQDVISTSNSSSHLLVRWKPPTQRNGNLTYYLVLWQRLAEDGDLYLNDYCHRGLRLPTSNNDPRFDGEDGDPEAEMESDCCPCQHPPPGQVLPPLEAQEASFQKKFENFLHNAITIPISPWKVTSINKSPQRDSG
Insulin receptor-related protein (Homo sapiens), sequence (P14616 747-1297 limits assumed): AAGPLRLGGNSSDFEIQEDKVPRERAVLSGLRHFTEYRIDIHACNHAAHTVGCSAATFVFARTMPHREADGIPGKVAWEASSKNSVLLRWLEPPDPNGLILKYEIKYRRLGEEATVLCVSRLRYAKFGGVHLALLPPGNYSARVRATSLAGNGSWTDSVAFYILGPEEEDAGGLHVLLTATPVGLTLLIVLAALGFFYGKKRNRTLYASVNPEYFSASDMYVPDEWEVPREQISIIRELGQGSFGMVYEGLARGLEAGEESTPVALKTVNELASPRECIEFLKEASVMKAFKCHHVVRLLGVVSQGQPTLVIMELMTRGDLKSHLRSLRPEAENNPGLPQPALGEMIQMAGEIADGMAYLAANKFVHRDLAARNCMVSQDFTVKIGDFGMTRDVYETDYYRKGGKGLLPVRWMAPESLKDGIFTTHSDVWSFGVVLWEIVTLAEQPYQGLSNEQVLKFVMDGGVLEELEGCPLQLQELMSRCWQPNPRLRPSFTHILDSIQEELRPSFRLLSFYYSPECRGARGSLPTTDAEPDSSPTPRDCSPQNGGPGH
Eukaryotic translation initiation factor 2-alpha kinase 3 (Homo sapiens), sequence (Q9NZJ5 whole entry): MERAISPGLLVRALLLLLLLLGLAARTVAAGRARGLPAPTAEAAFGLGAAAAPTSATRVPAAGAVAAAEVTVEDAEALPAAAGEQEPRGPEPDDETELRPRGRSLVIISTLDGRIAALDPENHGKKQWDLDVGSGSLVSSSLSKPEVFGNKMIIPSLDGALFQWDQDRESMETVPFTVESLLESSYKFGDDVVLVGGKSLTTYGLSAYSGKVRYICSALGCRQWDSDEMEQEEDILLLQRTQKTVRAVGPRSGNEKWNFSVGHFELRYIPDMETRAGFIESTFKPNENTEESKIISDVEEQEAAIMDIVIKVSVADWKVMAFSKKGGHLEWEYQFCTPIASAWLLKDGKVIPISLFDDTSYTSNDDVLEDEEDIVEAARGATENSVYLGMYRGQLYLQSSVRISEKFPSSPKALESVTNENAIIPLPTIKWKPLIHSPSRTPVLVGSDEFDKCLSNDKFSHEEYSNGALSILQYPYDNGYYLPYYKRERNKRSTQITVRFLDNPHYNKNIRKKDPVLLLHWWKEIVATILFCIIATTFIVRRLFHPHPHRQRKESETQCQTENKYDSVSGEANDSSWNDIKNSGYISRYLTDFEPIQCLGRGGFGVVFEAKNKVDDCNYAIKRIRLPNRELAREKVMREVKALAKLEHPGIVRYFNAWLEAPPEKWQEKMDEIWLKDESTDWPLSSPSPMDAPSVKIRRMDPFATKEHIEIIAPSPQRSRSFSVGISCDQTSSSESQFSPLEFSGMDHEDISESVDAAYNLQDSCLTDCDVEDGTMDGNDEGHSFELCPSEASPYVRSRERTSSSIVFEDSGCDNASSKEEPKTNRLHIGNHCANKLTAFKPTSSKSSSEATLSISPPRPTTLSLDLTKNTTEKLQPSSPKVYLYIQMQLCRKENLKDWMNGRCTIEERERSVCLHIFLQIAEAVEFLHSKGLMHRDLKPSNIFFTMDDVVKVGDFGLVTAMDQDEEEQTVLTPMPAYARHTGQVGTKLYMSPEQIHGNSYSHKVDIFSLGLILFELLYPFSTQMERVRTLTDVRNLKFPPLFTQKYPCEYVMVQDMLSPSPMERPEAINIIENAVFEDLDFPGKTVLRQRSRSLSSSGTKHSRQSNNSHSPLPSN
Mitogen-activated protein kinase 8 (Homo sapiens), sequence (P45983 whole entry): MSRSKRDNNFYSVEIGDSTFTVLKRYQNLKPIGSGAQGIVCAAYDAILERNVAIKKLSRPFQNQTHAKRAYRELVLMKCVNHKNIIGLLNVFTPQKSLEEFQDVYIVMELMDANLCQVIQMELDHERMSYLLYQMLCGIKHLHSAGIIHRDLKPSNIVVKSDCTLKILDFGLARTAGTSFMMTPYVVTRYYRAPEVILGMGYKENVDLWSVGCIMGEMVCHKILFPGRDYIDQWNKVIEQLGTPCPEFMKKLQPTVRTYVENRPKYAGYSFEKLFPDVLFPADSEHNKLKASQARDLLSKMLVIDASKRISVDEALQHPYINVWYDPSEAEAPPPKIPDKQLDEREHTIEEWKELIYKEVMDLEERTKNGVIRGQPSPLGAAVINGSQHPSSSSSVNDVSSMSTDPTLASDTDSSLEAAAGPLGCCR
Serine/threonine-protein kinase Chk1 (Homo sapiens), sequence (O14757 whole entry): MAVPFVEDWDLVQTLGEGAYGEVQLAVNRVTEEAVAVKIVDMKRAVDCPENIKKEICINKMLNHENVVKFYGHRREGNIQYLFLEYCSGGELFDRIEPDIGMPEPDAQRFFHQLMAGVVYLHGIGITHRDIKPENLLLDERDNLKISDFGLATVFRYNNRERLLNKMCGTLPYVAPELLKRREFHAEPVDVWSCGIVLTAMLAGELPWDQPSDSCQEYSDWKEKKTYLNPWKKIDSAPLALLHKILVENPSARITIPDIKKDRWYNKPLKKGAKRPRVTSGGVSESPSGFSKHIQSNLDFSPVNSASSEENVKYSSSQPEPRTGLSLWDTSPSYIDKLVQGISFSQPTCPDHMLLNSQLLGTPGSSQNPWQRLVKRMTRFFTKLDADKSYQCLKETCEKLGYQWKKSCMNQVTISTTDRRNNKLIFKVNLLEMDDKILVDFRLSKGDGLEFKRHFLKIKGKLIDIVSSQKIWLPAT
Eukaryotic elongation factor 2 kinase (Homo sapiens), sequence (O00418 whole entry): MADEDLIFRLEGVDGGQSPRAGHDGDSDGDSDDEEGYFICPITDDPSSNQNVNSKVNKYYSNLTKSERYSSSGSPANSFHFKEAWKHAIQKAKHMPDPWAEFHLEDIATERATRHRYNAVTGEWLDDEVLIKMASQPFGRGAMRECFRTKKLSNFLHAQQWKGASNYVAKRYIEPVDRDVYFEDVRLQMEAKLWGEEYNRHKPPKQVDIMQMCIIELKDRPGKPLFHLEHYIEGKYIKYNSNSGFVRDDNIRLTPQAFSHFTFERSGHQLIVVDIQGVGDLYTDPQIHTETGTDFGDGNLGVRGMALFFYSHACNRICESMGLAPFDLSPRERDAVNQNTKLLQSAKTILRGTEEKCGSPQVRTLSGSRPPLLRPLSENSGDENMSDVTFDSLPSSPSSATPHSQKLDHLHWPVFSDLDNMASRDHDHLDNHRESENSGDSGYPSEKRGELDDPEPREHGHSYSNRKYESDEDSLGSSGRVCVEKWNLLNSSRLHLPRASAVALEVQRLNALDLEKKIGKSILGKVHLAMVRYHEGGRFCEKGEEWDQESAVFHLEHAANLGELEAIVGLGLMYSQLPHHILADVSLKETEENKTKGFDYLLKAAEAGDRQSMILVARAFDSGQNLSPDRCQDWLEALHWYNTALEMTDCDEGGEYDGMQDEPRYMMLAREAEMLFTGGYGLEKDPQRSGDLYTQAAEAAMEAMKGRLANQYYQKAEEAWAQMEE

Cc1ccc(-c2cc(C(=O)Nc3ccnc(Cl)c3)nn2-c2ccc3ccccc3n2)cc1
Activity [1]: 97%
Activity [2]: 107%
Activity [3]: 103%
Activity [4]: 85%
Activity [5]: 81%
Activity [6]: 97%
Activity [7]: 90%
Activity [8]: 110%
Activity [9]: 100%
Activity [10]: 105%
Activity [11]: 109%
Activity [12]: 94%
Activity [13]: 76%
Activity [14]: 104%
Activity [15]: 90%
Activity [16]: 88%
Activity [17]: 83%
Activity [18]: 93%
Activity [19]: 96%
Activity [20]: 109%
Activity [21]: 40.1%
Activity [22]: 124%
IC50 [23]: 1100 nM
Activity [24]: 76%
Activity [25]: 115%
Activity [26]: 96%
Activity [27]: 107%
